Experimental data reported in ChEMBL document CHEMBL1157006, “Cellular localization and allele-selective inhibition of mutant huntingtin protein by peptide nucleic acid oligomers containing the fluorescent nucleobase [bis-o-(aminoethoxy)phenyl]pyrrolocytosine” (Bioorg Med Chem Lett, 2009).

Experiments:
[1] = Inhibition of huntingtin […] expression in human GM04281 cells with 69 CAG repeats within mutant allele by Western blotting; assay type: functional, cell-based; details: in the assay text read “17 CAG repeats within wild type allele” for “69 CAG repeats within mutant allele”
Method in brief: (§1)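 Patient-derived GM04281 fibroblasts carrying both wild-type and mutant HTT alleles were exposed to PNA-peptide conjugates, at 1 µM or across a concentration series. Mutant and wild-type HTT protein were measured separately by western blot and expressed relative to untreated cells. Experiments were run in triplicate.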

[2] = Inhibition of huntingtin […] expression in human GM04281 cells with 17 CAG repeats within wild type allele by Western blotting; assay type: functional, cell-based; details: in the assay text read “69 CAG repeats within mutant allele” for “17 CAG repeats within wild type allele”; method in brief: as §1
[3] = Ratio of IC50 for huntingtin […] expression in human GM04281 cells with 17 CAG repeats within wild type allele to huntingtin […] expression in human GM04281 cells with 69 CAG repeats within mutant allele; assay type: functional
[4] = Inhibition of huntingtin […] expression in human GM04281 cells with 17 CAG repeats within wild type allele at >1 uM by Western blotting; assay type: functional; details: in the assay text read “69 CAG repeats within mutant allele” for “17 CAG repeats within wild type allele”; method in brief: as §1
[5] = Inhibition of huntingtin […] expression in human GM04281 cells with 69 CAG repeats within mutant allele at 0.2 to 2 uM by Western blotting; assay type: functional; method in brief: as §1

Row | Compound | IC50 [1] | IC50 [2] | Ratio IC50 [3] | inhibition (INH) [4] | inhibition (INH) [5]
1 | Cc1cn(CC(=O)N(CCNC(=O)CN(CCNC(=O)CN(CCNC(=O)CN(CCNC(=O)CN(CCNC(=O)CN(CCNC(=O)CN(CCNC(=O)CN(CCNC(=O)CN(CCNC(=O)CN(CCNC(=O)CN(CCNC(=O)CN(CCN)C(=O)Cn2cnc3c(=O)[nH]c(N)nc32)C(=O)Cn2cc3cc(-c4c(OCCN)cccc4OCCN)[nH]c3nc2=O)C(=O)Cn2cc(C)c(=O)[nH]c2=O)C(=O)Cn2cnc3c(=O)[nH]c(N)nc32)C(=O)Cn2cc3cc(-c4c(OCCN)cccc4OCCN)[nH]c3nc2=O)C(=O)Cn2cc(C)c(=O)[nH]c2=O)C(=O)Cn2cnc3c(=O)[nH]c(N)nc32)C(=O)Cn2cc3cc(-c4c(OCCN)cccc4OCCN)[nH]c3nc2=O)C(=O)Cn2cc(C)c(=O)[nH]c2=O)C(=O)Cn2cnc3c(=O)[nH]c(N)nc32)C(=O)Cn2cc3cc(-c4c(OCCN)cccc4OCCN)[nH]c3nc2=O)CC(=O)NCCN(CC(N)=O)C(=O)Cn2cnc3c(=O)[nH]c(N)nc32)c(=O)[nH]c1=O | > 4000 nM | 2600 nM | – | – | –
2 | Cc1cn(CC(=O)N(CCNC(=O)CN(CCNC(=O)CN(CCNC(=O)CN(CCNC(=O)CN(CCNC(=O)CN(CCNC(=O)CN(CCNC(=O)CN(CCNC(=O)CN(CCNC(=O)CN(CCNC(=O)CN(CCNC(=O)CN(CCN)C(=O)Cn2cnc3c(=O)[nH]c(N)nc32)C(=O)Cn2ccc(N)nc2=O)C(=O)Cn2cc(C)c(=O)[nH]c2=O)C(=O)Cn2cnc3c(=O)[nH]c(N)nc32)C(=O)Cn2ccc(N)nc2=O)C(=O)Cn2cc(C)c(=O)[nH]c2=O)C(=O)Cn2cnc3c(=O)[nH]c(N)nc32)C(=O)Cn2ccc(N)nc2=O)C(=O)Cn2cc(C)c(=O)[nH]c2=O)C(=O)Cn2cnc3c(=O)[nH]c(N)nc32)C(=O)Cn2ccc(N)nc2=O)CC(=O)NCCN(CC(N)=O)C(=O)Cn2cnc3c(=O)[nH]c(N)nc32)c(=O)[nH]c1=O | > 2000 nM | 470 nM | >4 | – | –
3 | Cc1cn(CC(=O)N(CCNC(=O)CN(CCNC(=O)CN(CCNC(=O)CN(CCNC(=O)CN(CCNC(=O)CN(CCNC(=O)CN(CCNC(=O)CN(CCNC(=O)CN(CCNC(=O)CN(CCNC(=O)CN(CCNC(=O)CN(CCN)C(=O)Cn2cnc3c(=O)[nH]c(N)nc32)C(=O)Cn2cc3cc(-c4c(OCCN)cccc4OCCN)[nH]c3nc2=O)C(=O)Cn2cc(C)c(=O)[nH]c2=O)C(=O)Cn2cnc3c(=O)[nH]c(N)nc32)C(=O)Cn2cc3cc(-c4c(OCCN)cccc4OCCN)[nH]c3nc2=O)C(=O)Cn2cc(C)c(=O)[nH]c2=O)C(=O)Cn2cnc3c(=O)[nH]c(N)nc32)C(=O)Cn2cc3cc(-c4c(OCCN)cccc4OCCN)[nH]c3nc2=O)C(=O)Cn2cc(C)c(=O)[nH]c2=O)C(=O)Cn2cnc3c(=O)[nH]c(N)nc32)C(=O)Cn2ccc(N)nc2=O)CC(=O)NCCN(CC(N)=O)C(=O)Cn2cnc3c(=O)[nH]c(N)nc32)c(=O)[nH]c1=O | > 4000 nM | 970 nM | – | >50% | <50%

The next compounds have a lower IC50 [1] than those just listed; values first:

Row | IC50 [1] | IC50 [2] | Compound | Ratio IC50 [3] | inhibition (INH) [4] | inhibition (INH) [5]
4 | 1860 nM | 710 nM | Cc1cn(CC(=O)N(CCNC(=O)CN(CCNC(=O)CN(CCNC(=O)CN(CCNC(=O)CN(CCNC(=O)CN(CCNC(=O)CN(CCNC(=O)CN(CCNC(=O)CN(CCNC(=O)CN(CCNC(=O)CN(CCNC(=O)CN(CCN)C(=O)Cn2cnc3c(=O)[nH]c(N)nc32)C(=O)Cn2ccc(N)nc2=O)C(=O)Cn2cc(C)c(=O)[nH]c2=O)C(=O)Cn2cnc3c(=O)[nH]c(N)nc32)C(=O)Cn2ccc(N)nc2=O)C(=O)Cn2cc(C)c(=O)[nH]c2=O)C(=O)Cn2cnc3c(=O)[nH]c(N)nc32)C(=O)Cn2cc3cc(-c4c(OCCN)cccc4OCCN)[nH]c3nc2=O)C(=O)Cn2cc(C)c(=O)[nH]c2=O)C(=O)Cn2cnc3c(=O)[nH]c(N)nc32)C(=O)Cn2ccc(N)nc2=O)CC(=O)NCCN(CC(N)=O)C(=O)Cn2cnc3c(=O)[nH]c(N)nc32)c(=O)[nH]c1=O | – | – | –
5 | 1680 nM | 540 nM | Cc1cn(CC(=O)N(CCNC(=O)CN(CCNC(=O)CN(CCNC(=O)CN(CCNC(=O)CN(CCNC(=O)CN(CCNC(=O)CN(CCNC(=O)CN(CCNC(=O)CN(CCNC(=O)CN(CCNC(=O)CN(CCNC(=O)CN(CCN)C(=O)Cn2cnc3c(=O)[nH]c(N)nc32)C(=O)Cn2cc3cc(-c4c(OCCN)cccc4OCCN)[nH]c3nc2=O)C(=O)Cn2cc(C)c(=O)[nH]c2=O)C(=O)Cn2cnc3c(=O)[nH]c(N)nc32)C(=O)Cn2ccc(N)nc2=O)C(=O)Cn2cc(C)c(=O)[nH]c2=O)C(=O)Cn2cnc3c(=O)[nH]c(N)nc32)C(=O)Cn2ccc(N)nc2=O)C(=O)Cn2cc(C)c(=O)[nH]c2=O)C(=O)Cn2cnc3c(=O)[nH]c(N)nc32)C(=O)Cn2ccc(N)nc2=O)CC(=O)NCCN(CC(N)=O)C(=O)Cn2cnc3c(=O)[nH]c(N)nc32)c(=O)[nH]c1=O | – | – | –
6 | 1300 nM | 580 nM | Cc1cn(CC(=O)N(CCNC(=O)CN(CCNC(=O)CN(CCNC(=O)CN(CCNC(=O)CN(CCNC(=O)CN(CCNC(=O)CN(CCNC(=O)CN(CCNC(=O)CN(CCNC(=O)CN(CCNC(=O)CN(CCNC(=O)CN(CCN)C(=O)Cn2cnc3c(=O)[nH]c(N)nc32)C(=O)Cn2cc3cc(-c4c(OCCN)cccc4OCCN)[nH]c3nc2=O)C(=O)Cn2cc(C)c(=O)[nH]c2=O)C(=O)Cn2cnc3c(=O)[nH]c(N)nc32)C(=O)Cn2ccc(N)nc2=O)C(=O)Cn2cc(C)c(=O)[nH]c2=O)C(=O)Cn2cnc3c(=O)[nH]c(N)nc32)C(=O)Cn2cc3cc(-c4c(OCCN)cccc4OCCN)[nH]c3nc2=O)C(=O)Cn2cc(C)c(=O)[nH]c2=O)C(=O)Cn2cnc3c(=O)[nH]c(N)nc32)C(=O)Cn2ccc(N)nc2=O)CC(=O)NCCN(CC(N)=O)C(=O)Cn2cnc3c(=O)[nH]c(N)nc32)c(=O)[nH]c1=O | – | – | –
